Assay outcomes from PubChem BioAssay.
An excerpt weighted towards active compounds, which were near 2.5% of everything screened.
ADAM17 inh: ADAM17 inhibition, QFRET primary screen; P78536; AID 720648; inhibition, % at 6.95 µM; recombinant ADAM17, EDANS/DABCYL FRET peptide cleavage; 370,000 tested, 0.83% active;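 active means inhibition above the mean of compounds lying between control limits plus 3 SD, set per campaign, cut at about 8.5% in these data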;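 further: 0% = DMSO-only wells as the low control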
ADAM10 inh: inhibits human ADAM10 | recombinant ADAM10, EDANS/DABCYL FRET peptide cleavage, 3 h | inhibition, % at 7 µM | O14672 | AID 720582 | 370,000 tested, 0.62% active;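 active means inhibition above a per-campaign cutoff equal to the mean of compounds falling between control-based bounds plus 3 SD, cut at about 20% in these data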;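 further: 0% = DMSO wells while the 100% control is not disclosed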
NR2E3 ag-1: activates human photoreceptor nuclear receptor NR2E3. Q9Y5X4. GST-NR2E3/biotin-RetCOR TR-FRET, 1536-well. inhibition of corepressor binding, % at 4.78 µM. 320,000 tested, 0.12% active;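 active means percent inhibition above the cutoff of mean plus 3 SD of all tested compounds, set per screening campaign, cut at about 20% in these data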;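 further: 0% = DMSO wells and 100% = biotin wells as full block of FRET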
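Assay system: NR2E3–RetCOR corepressor complex. Quantity: 1.35 nM GST-NR2E3. Buffer or medium: pH 7.5 Tris-based buffer. Reagent: biotinylated RetCOR corepressor at 7 nM final. Schedule: 5 h at 4 °C. Detection: TR-FRET, emission read at 617 and 671 nm. Replicates: one well per compound, singlicate testing.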
JMJD2C inh: inhibitors of human GASC-1 (JMJD2C) demethylase; Q9H3R0; GST-JMJD2C(1-420) H3K9me3 demethylation, DELFIA europium; inhibition, % at 2.35 µM; 330,000 tested, 0.069% active; AID 2099;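 active means more than half of a compound's replicate wells show inhibition beyond 50%, single wells judged on their own value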;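 further: signal counts dimethyl H3K9 product captured on neutravidin plate; 0% = median of DMSO wells and 100% = 0.3 times that DMSO median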
Target sequence (Q9H3R0 1-420 limits assumed): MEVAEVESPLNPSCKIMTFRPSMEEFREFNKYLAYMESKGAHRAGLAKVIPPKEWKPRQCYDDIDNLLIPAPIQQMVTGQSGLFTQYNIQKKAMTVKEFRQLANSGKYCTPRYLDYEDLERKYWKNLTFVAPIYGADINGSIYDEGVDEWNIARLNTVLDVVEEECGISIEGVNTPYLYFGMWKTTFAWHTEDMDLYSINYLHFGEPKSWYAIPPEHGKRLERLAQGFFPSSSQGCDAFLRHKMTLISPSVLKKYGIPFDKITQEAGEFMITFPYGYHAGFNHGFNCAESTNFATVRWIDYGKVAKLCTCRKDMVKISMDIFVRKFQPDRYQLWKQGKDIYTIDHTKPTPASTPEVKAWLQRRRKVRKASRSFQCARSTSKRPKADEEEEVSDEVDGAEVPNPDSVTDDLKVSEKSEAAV
proKLK7 act: activates the human kallikrein-7 zymogen; activation, % at 7 µM; 370,000 tested, 0.9% active; P49862; purified proKLK7, EDANS-DABCYL substrate fluorescence; 100% is mature enzyme control, 0% vehicle;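 active means activation above the mean of all tested compounds plus 3 SD, computed per campaign excluding outliers beyond control limits, cut at about 13% in these data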
Target sequence (P49862 whole entry, looked up): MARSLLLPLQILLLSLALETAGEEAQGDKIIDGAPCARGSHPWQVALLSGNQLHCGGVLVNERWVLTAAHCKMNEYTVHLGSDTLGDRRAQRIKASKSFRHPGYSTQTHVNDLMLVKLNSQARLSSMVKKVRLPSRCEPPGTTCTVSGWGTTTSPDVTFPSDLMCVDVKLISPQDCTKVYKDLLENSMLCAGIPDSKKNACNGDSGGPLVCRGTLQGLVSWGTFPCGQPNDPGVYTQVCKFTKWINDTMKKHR
NR2E3 ag-2: agonists of human NR2E3 nuclear receptor; Q9Y5X4; CHO-S Gal4-NCOR/VP16-NR2E3 two-hybrid, luciferase; inhibition of corepressor binding, % at 3.98 µM; 360,000 tested, 0.35% active; AID 602229;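 active means inhibition above the mean of all tested compounds plus 3 SD, cut at about 70% in these data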;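 further: 0% = DMSO with NR2E3 transfected cells and 100% = cells lacking NR2E3 construct; higher means lower luciferase signal from less NR2E3 corepressor binding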
ADAM10 confirm: human ADAM10 inhibition, confirmation. shares compounds with ADAM10 inh. ADAM10 QFRET peptide cleavage, EDANS fluorescence. inhibition, % at 6.95 µM. 2,100 tested, 1% active. AID 743208;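 active means inhibition above about 20% chosen separately for each screening run, limit read from the data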;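 further: 0% = DMSO wells and 100% = marimastat wells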
ADAM17 ctr: ADAM17 inhibition, counter-screen for ADAM10 exosite hits. shares compounds with ADAM10 inh. ADAM17 QFRET peptide cleavage, EDANS fluorescence. inhibition, % at 6.95 µM. 2,100 tested, 0.5% active. AID 743214;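 active means mean triplicate inhibition above the solvent-only control wells' mean plus 3 SD, cut at about 12% in these data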;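 further: 0% = DMSO wells and 100% = marimastat wells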
ADAM10 ctr: ADAM10 inhibition, counter-screen for ADAM17 exosite hits; 2,900 tested, 47% active; inhibition, % at 6.95 µM; AID 743256; recombinant ADAM10, EDANS/DABCYL FRET peptide cleavage, 3 h; shares compounds with ADAM17 inh;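 active means mean inhibition over the triplicate runs exceeds the activity threshold set in the earlier primary screen, cut at about 20% in these data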;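 further: 0% = DMSO wells and 100% = marimastat wells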
ADAM17 confirm: confirmation of inhibitors of human ADAM17; 2,900 tested, 65% active; shares compounds with ADAM17 inh; inhibition, % at 6.95 µM; recombinant ADAM17, EDANS/DABCYL QFRET peptide cleavage;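 active means mean inhibition across replicates above the hit cutoff set in the primary screen, cut at about 8.5% in these data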;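 further: 0% = DMSO wells and 100% = marimastat wells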
Active calls of the source: *.

Screening CC(C)C[C@H](NC(=O)c1nc[nH]c1C(=O)N1CCN(C(=O)OC(C)(C)C)CC1)C(=O)OCc1ccccc1 returned ADAM17 inh 9.9*, ADAM10 inh 24.7*, NR2E3 ag-1 -3.7, JMJD2C inh 1.0, proKLK7 act 0.1, NR2E3 ag-2 -4.8, ADAM10 confirm 1.5, ADAM17 ctr 0.7, ADAM10 ctr 26.8* and ADAM17 confirm 11.2*.
For Cc1cc(C)c(C#N)c(SCC(=O)Nc2cccc(S(=O)(=O)N3CCCC3)c2)n1 the results were ADAM17 inh -11.4, ADAM10 inh -20.2, proKLK7 act -0.5 and NR2E3 ag-2 18.7.
Screening Cc1ccc(S(=O)(=O)N2CCOCC2)cc1NC(=O)COC(=O)CSc1ccc(Br)cc1C returned ADAM17 inh 13.3*, ADAM10 inh 21.0*, NR2E3 ag-1 2.4, JMJD2C inh 10.6, proKLK7 act 0.5, NR2E3 ag-2 -14.1, ADAM10 confirm 0.1, ADAM17 ctr 0.0, ADAM10 ctr 20.2* and ADAM17 confirm 10.6*.
CN(C)C(=O)c1ccc(N/C=C(\C=O)c2nc3ccccc3o2)cc1 was read as ADAM17 inh -0.7, ADAM10 inh -3.6, NR2E3 ag-1 -1.3, JMJD2C inh -4.2, proKLK7 act -0.4 and NR2E3 ag-2 11.9.
Screening CC(C)C[C@H](NC(=O)c1nc[nH]c1C(=O)NC1CCN(C(=O)OC(C)(C)C)CC1)C(=O)OC(C)(C)C returned ADAM17 inh 9.4*, ADAM10 inh 24.2*, NR2E3 ag-1 -0.2, JMJD2C inh -2.4, proKLK7 act 0.8, NR2E3 ag-2 -3.2, ADAM10 confirm 3.3, ADAM17 ctr 0.4, ADAM10 ctr 32.0* and ADAM17 confirm 16.1*.
`COc1ccc(NC(=O)CN(C)C(=O)/C=C/c2cn(-c3ccccc3)nc2-c2ccc(F)cc2)cc1` gave ADAM17 inh -6.8, ADAM10 inh -8.9, NR2E3 ag-1 -0.7, JMJD2C inh 0.7, proKLK7 act 0.0 and NR2E3 ag-2 18.9.
For O=C(COc1ccc(Cl)cc1)N1CCN(c2ccc([N+](=O)[O-])c(N3CCCCC3)c2)CC1 the results were ADAM17 inh 8.9*, ADAM10 inh 20.3*, NR2E3 ag-1 3.6, JMJD2C inh 0.2, proKLK7 act 0.3, NR2E3 ag-2 -16.0, ADAM10 confirm 4.6, ADAM17 ctr 1.6, ADAM10 ctr 25.1* and ADAM17 confirm 12.9*.
C/C(=N\NC(=O)c1ccc(Cl)cc1)c1ccccn1 was read as ADAM17 inh -0.6, ADAM10 inh -3.0, NR2E3 ag-1 -1.7, JMJD2C inh 2.3, proKLK7 act -0.5 and NR2E3 ag-2 -30.2.
`CC(=O)N1CCCN(S(=O)(=O)c2ccc3c(c2)n(C)c(=O)c(=O)n3C)CC1` gave ADAM17 inh -8.4, ADAM10 inh -21.0 and proKLK7 act 0.6.
Screening COc1ccc(C2Nc3ccccc3C(=O)N2NC(C)=O)cc1OC (stereo not drawn) returned ADAM17 inh -238.3, ADAM10 inh inactive, NR2E3 ag-1 5.0, JMJD2C inh 4.3, proKLK7 act 11.1 and NR2E3 ag-2 -8.8.
`O=C1N[C@@H](Cc2c[nH]c3ccccc23)COC(=O)[C@@H](Cc2ccc(F)cc2)C/C=C\C[C@H]1CC(=O)N(CCO)Cc1ccccc1` gave ADAM17 inh 9.7*, ADAM10 inh 24.1*, JMJD2C inh -7.6, proKLK7 act 0.8, NR2E3 ag-2 2.2, ADAM10 confirm 4.1, ADAM17 ctr 1.8, ADAM10 ctr 30.3* and ADAM17 confirm 15.3*.
`COc1cc2c(-c3ccccc3)c(C)oc2cc1/C=N/NC(N)=S` gave ADAM17 inh -7.9, ADAM10 inh -19.1, NR2E3 ag-1 3.8, JMJD2C inh -11.6, proKLK7 act 0.6 and NR2E3 ag-2 -5.0.
For C[C@H](NC(=O)c1nc[nH]c1C(=O)N[C@@H](C)C(=O)OC(C)(C)C)C(=O)OCc1ccccc1 the results were ADAM17 inh 3.4, ADAM10 inh 10.5, NR2E3 ag-1 2.4, JMJD2C inh -4.9, proKLK7 act 0.0 and NR2E3 ag-2 -11.8.
C[C@H]1CCCCO[C@H](CN(C)Cc2ccc(C(=O)O)cc2)[C@@H](C)CN([C@@H](C)CO)C(=O)c2cc(NS(=O)(=O)c3cn(C)cn3)ccc2O1 was read as ADAM17 inh -6.5, ADAM10 inh -10.6, proKLK7 act -1.0 and NR2E3 ag-2 -9.9.
For CC(C)(C)NC(=O)CSc1nc2ccc(NC(=O)CSc3nnnn3Cc3ccccc3)cc2s1 the results were ADAM17 inh 9.8*, ADAM10 inh 24.6*, NR2E3 ag-1 1.4, JMJD2C inh 0.5, proKLK7 act 0.4, NR2E3 ag-2 24.9, ADAM10 confirm 5.2, ADAM17 ctr 1.8, ADAM10 ctr 22.3* and ADAM17 confirm 14.1*.
For Clc1cccc(NCc2nnc(SCc3ccc(Cl)cc3Cl)o2)c1 the results were ADAM17 inh 9.3*, ADAM10 inh 30.8*, NR2E3 ag-1 -2.6, JMJD2C inh -0.4, proKLK7 act -0.5, NR2E3 ag-2 6.9, ADAM10 confirm 4.2, ADAM17 ctr 2.4, ADAM10 ctr 19.6 and ADAM17 confirm 14.3*.
Screening O=C1CCCN1c1ccc(S(=O)(=O)Oc2cccc(Cl)c2)cc1[N+](=O)[O-] returned ADAM17 inh 9.7*, ADAM10 inh 19.9*, NR2E3 ag-1 2.6, JMJD2C inh -6.1, proKLK7 act -0.4, NR2E3 ag-2 20.9, ADAM10 confirm 2.8, ADAM17 ctr 0.8, ADAM10 ctr 4.5 and ADAM17 confirm 5.1.
`CC(C)c1ccc(S(=O)(=O)Nc2ccc(-n3cnnn3)cc2)cc1` gave ADAM17 inh -1.1, ADAM10 inh 7.5, proKLK7 act 0.2 and NR2E3 ag-2 29.2.
